The source made the active and inactive calls.
What was measured:
[1] = biological target: T1, Phosphatidylinositol 5-phosphate 4-kinase type-2 alpha (Homo sapiens) (UniProt P48426); assay: Induction of PI5P4Kalpha degradation in human MOLT-4 cells at 1 to 10 uM incubated for 6 hrs by Immunoblot analysis; format: cell-based; details: dose 1-10 µM
T1 sequence (whole entry): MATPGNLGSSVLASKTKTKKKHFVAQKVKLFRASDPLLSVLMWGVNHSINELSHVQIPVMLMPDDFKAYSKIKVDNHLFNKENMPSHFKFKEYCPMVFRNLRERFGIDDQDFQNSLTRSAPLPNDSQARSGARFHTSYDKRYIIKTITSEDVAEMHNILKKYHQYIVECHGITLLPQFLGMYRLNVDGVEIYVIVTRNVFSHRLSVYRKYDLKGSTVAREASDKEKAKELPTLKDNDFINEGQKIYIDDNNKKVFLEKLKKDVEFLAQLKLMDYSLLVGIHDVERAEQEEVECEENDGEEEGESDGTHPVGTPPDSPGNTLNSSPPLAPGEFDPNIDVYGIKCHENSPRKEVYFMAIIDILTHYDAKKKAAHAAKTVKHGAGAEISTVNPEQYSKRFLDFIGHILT
Summary of the method: (§1)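 MOLT-4 cells were grown in RPMI-1640 with L-glutamine, 10% FBS and 1% penicillin/streptomycin, then exposed to compound for 6 h. Cells were lysed in RIPA buffer (pH 8.0) with protease and phosphatase inhibitors, and protein was measured by BCA. Equal protein was run on 4–12% gels and blotted to PVDF. Membranes were probed with PI5P4Kα or PI5P4Kβ antibody at 4 °C overnight, then with IRDye secondary for 1 h at RT, and imaged on an Odyssey.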

[2] = biological target: T2, Phosphatidylinositol 5-phosphate 4-kinase type-2 beta (Homo sapiens) (UniProt P78356); assay: Induction of PI5P4Kbeta degradation in human MOLT-4 cells at 1 to 10 uM incubated for 6 hrs by Immunoblot analysis; format: cell-based; details: dose 1-10 µM; summary of the method: as §1
T2 sequence (whole entry): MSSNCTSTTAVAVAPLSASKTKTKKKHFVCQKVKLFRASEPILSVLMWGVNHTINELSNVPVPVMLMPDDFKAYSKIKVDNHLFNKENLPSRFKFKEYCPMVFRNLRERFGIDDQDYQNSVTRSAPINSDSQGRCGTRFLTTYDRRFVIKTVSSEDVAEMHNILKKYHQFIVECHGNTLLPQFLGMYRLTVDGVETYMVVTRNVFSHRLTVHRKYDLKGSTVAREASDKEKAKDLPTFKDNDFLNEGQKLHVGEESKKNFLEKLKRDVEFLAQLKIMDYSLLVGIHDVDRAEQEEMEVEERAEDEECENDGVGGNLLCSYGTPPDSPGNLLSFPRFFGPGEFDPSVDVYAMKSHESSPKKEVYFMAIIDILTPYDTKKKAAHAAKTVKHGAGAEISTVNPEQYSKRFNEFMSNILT

[3] = biological target: T1, Phosphatidylinositol 5-phosphate 4-kinase type-2 alpha (Homo sapiens); assay: Binding affinity to full length recombinant human PI5P4Kalpha incubated for 30 mins in presence of ATP by HTRF assay
[4] = biological target: T2, Phosphatidylinositol 5-phosphate 4-kinase type-2 beta (Homo sapiens); assay: Binding affinity to full length wild type human PI5P4Kbeta by KINOMEscan KdELECT assay

Measured: Activity

Cc1ncsc1-c1ccc([C@H](C)NC(=O)[C@@H]2C[C@@H](O)CN2C(=O)[C@@H](NC(=O)CCCCCCCCC(=O)Nc2ccc(C(=O)Nc3cccc(Nc4cc(-c5c[nH]c6ccccc56)ncn4)c3)cc2)C(C)(C)C)cc1
inactive: all assays above

Cc1ncsc1-c1ccc([C@H](C)NC(=O)[C@@H]2C[C@@H](O)CN2C(=O)[C@@H](NC(=O)CCC(=O)Nc2ccc(C(=O)Nc3cccc(Nc4cc(-c5c[nH]c6ccccc56)ncn4)c3)cc2)C(C)(C)C)cc1
inactive: all assays above

Cc1ncsc1-c1ccc([C@H](C)NC(=O)[C@@H]2C[C@@H](O)CN2C(=O)C(NC(=O)CCCCCCC(=O)Nc2ccc(C(=O)Nc3cccc(Nc4cc(-c5c[nH]c6ccccc56)ncn4)c3)cc2)C(C)(C)C)cc1 (single isomer, unassigned)
inactive: all assays above

CC(=O)N[C@H](C(=O)N1C[C@H](O)C[C@H]1C(=O)N[C@@H](C)c1ccc(-c2scnc2C)cc1OCCCCCNC(=O)c1ccc(C(=O)Nc2cccc(Nc3cc(-c4c[nH]c5ccccc45)ncn3)c2)cc1)C(C)(C)C
inactive: all assays above

Cc1ncsc1-c1ccc([C@H](C)NC(=O)[C@@H]2C[C@@H](O)CN2C(=O)[C@@H](NC(=O)CCCCC(=O)Nc2ccc(C(=O)Nc3cccc(Nc4cc(-c5c[nH]c6ccccc56)ncn4)c3)cc2)C(C)(C)C)cc1
inactive: all assays above
